Screens from PubChem BioAssay.
Hits are enriched below; roughly 2.7% of the tested compounds scored in any of these assays.
LYP inh 2 = LYP (human) phosphatase inhibition | inhibition, % at 2 µM | AID 640 | recombinant LYP catalytic domain, DiFMUP fluorescence | Q9Y2R2 | actives 0.21% (n = 96,000);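 active = inhibition at 2 µM at or above a set limit, the screen mean plus 3 SD, cut at about 24% in these data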;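 also: 0% = DMSO with enzyme and 100% = enzyme fully blocked by orthovanadate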
PLK1 kinase inh = blocks human PLK1 kinase activity. P53350. recombinant PLK1 kinase, TR-FRET peptide phosphorylation. inhibition, % at 10 µM. actives 0.53% (n = 97,000);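 active = inhibition of 50% or more in the single-concentration screen; inactive = inhibition below 50%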;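 also: 0% = DMSO max control and 100% = H-89 dihydrochloride min control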
HIV Rev-RRE inh = HIV Rev-RRE protein-RNA interaction inhibition | P05866 | Rev peptide-RRE RNA binding, FRET | inhibition, % at 8 µM | actives 0.79% (n = 97,000) | AID 704;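 active = inhibition above the screen-wide mean plus 3 SD, cut at about 35% in these data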;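 also: 0% = median DMSO wells and 100% = median Neomycin B control wells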
Target sequence (P05866 whole entry, looked up): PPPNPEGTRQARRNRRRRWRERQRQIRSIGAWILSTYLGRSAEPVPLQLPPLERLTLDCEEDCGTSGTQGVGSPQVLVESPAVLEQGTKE
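Probe or stimulus: fluorescein-Rev peptide as binding partner; assay system: Cy5-tagged RRE RNA duplex with fluorescein-tagged Rev peptide; timing: 5 min compound–RNA preincubation, then 15 min with peptide, 25 °C; medium: HEPES pH 7.5 buffer with KCl, MgCl2, NaCl and EDTA; signal: fluorescein-to-Cy5 FRET, 480 nm excitation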
LYP act = increases human PTPN22 phosphatase activity; Q9Y2R2; recombinant LYP, DiFMUP fluorescence; 0 = plate median, 100 = signal doubled; activation, % at 2 µM; actives 0.11% (n = 96,000);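 active = activation at 2 µM above a set limit, the mean plus 5 SD, cut at about 37% in these data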
DAT uptake mod = modulates human dopamine transporter uptake under cocaine; LLC-PK1 hDAT cells, [14C]-dopamine uptake with cocaine IC80; actives deviate in either direction; B-score at 10 µM; actives 1.3% (n = 110,000); AID 449768;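 active = Z score or B-score, a plate-position-corrected score, falls beyond the plate's 99.7% confidence bounds, in either direction; inactive = both scores lie inside the 99.7% bounds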;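 also: scored against the spread of the other compound wells on the same plate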
Plk1 PBD FP = inhibitors of human Plk1 polo box domain binding; Plk1 PBD phosphopeptide binding, fluorescence polarization; AID 693; inhibition, %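 (tested at about 20 µM)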; actives 0.13% (n = 97,000); in the data active = inhibition above about 34%, passing the limit was not always enough
PBD redox DR = counter-screen for Plk1 PBD inhibitors: redox cycling H2O2 generation. 120 tested, under 10 active. AID 876. shares compounds with Plk1 PBD FP. EC50, µM. DTT; call rule not given here
* marks the source's active call; other numbers are inactive results.

Screening COC(=O)CCc1c(C)[nH]c(=S)[nH]c1=O returned LYP inh 2 -12, PLK1 kinase inh -7, HIV Rev-RRE inh 6, LYP act 9, DAT uptake mod -0.49, Plk1 PBD FP 45* and PBD redox DR >50.
For COc1ccc(OCCn2c(=N)n(CCO)c3ccccc32)cc1 the results were LYP inh 2 -8, PLK1 kinase inh -9, HIV Rev-RRE inh -7, LYP act 6, DAT uptake mod 0.75 and Plk1 PBD FP 1.
For Cc1ccc(Cl)cc1N1CCN(S(=O)(=O)c2ccc3c(c2)oc(=O)n3C)CC1 the results were LYP inh 2 -9, PLK1 kinase inh -9, HIV Rev-RRE inh 6, LYP act 6, DAT uptake mod 1.2, Plk1 PBD FP 39* and PBD redox DR >50.
Nc1c(N2CCOCC2)cc(Cl)c2nonc12 was read as LYP inh 2 -5, PLK1 kinase inh -10, HIV Rev-RRE inh -1, LYP act 4, DAT uptake mod 0.058 and Plk1 PBD FP -11.
`CCOCCCNC(=O)CCCOc1ccccc1` gave LYP inh 2 4, PLK1 kinase inh -8, HIV Rev-RRE inh 4, LYP act -5, DAT uptake mod -2, Plk1 PBD FP 43* and PBD redox DR >50.
Screening CN1/C(=C\C=[N+](C)c2ccccc2)C(C)(C)c2ccccc21 returned LYP inh 2 3, PLK1 kinase inh -2, HIV Rev-RRE inh -2, LYP act 1, DAT uptake mod -1.6 and Plk1 PBD FP 41.
Cc1ccc(-c2c(C#N)c(N)nc3c2CCCC3)s1 was read as LYP inh 2 -13, PLK1 kinase inh -13, HIV Rev-RRE inh 3, LYP act 10, DAT uptake mod -0.61 and Plk1 PBD FP -9.
Screening COC(=O)C(Cc1ccc(OC(=O)c2ccccc2Cl)cc1)N1Cc2ccccc2C1=O (stereo not given) returned LYP inh 2 4, PLK1 kinase inh -9, HIV Rev-RRE inh 7, LYP act -8, DAT uptake mod 1.1 and Plk1 PBD FP -26.
CCN1C(=O)/C(=C/c2nc3ccccc3c(=O)n2-c2ccccc2)c2ccccc21 was read as LYP inh 2 13, PLK1 kinase inh -18, HIV Rev-RRE inh 2, LYP act -9, DAT uptake mod -0.013, Plk1 PBD FP 57* and PBD redox DR >50.
`COc1ccc(N(C)C2=NS(=O)(=O)c3ccccc32)cc1` gave LYP inh 2 6, PLK1 kinase inh 6, HIV Rev-RRE inh 5, LYP act -4, DAT uptake mod -2, Plk1 PBD FP 54* and PBD redox DR >50.
Screening O=S(=O)(NCc1cc(-c2ccccc2)no1)c1ccc(Cl)cc1 returned LYP inh 2 -23, PLK1 kinase inh -9, HIV Rev-RRE inh 1, LYP act 27, DAT uptake mod -0.75 and Plk1 PBD FP -7.
For COc1ccc(S(=O)(=O)N(C)CC(=O)Nc2ccccc2C(F)(F)F)cc1 the results were LYP inh 2 3, PLK1 kinase inh -15, HIV Rev-RRE inh 7, LYP act -4, DAT uptake mod 0.67, Plk1 PBD FP 35* and PBD redox DR >50.
CCC(C)c1ccc(NC(=O)C2CC2)cc1 (stereo not given) was read as LYP inh 2 -2, PLK1 kinase inh -12, HIV Rev-RRE inh -1, LYP act 4, DAT uptake mod 0.46, Plk1 PBD FP 63* and PBD redox DR >50.
`CC(C)=CC(=O)NCCc1ccccc1` gave LYP inh 2 -18, PLK1 kinase inh -5, HIV Rev-RRE inh 3, LYP act 18, DAT uptake mod -0.17, Plk1 PBD FP 51* and PBD redox DR >50.
Screening O=C(O)/C=C/c1ccc(Cn2ccnc2)cc1 returned DAT uptake mod -0.28.
`O=C(Nc1ccccn1)C1CCN(S(=O)(=O)c2cccc3nonc23)CC1` gave LYP inh 2 0, PLK1 kinase inh -1, HIV Rev-RRE inh 0, LYP act 3, DAT uptake mod 0.91, Plk1 PBD FP 36* and PBD redox DR >50.
For O=C(c1ccc(-n2cnnn2)cc1)N1CCCCC1 the results were LYP inh 2 -21, PLK1 kinase inh -9, HIV Rev-RRE inh 1, LYP act 24, Plk1 PBD FP 48* and PBD redox DR >50.
`NC(=O)Cn1c(S(=O)(=O)Cc2ccccc2)nc2ccccc21` gave LYP inh 2 -11, PLK1 kinase inh -12, HIV Rev-RRE inh 4, LYP act 3, DAT uptake mod -0.017, Plk1 PBD FP 43* and PBD redox DR >50.
For CNC(=O)CC(C(=O)O)c1ccc(OCC(C)C)cc1 (stereo not given) the results were LYP inh 2 -7, PLK1 kinase inh -4, HIV Rev-RRE inh -1, LYP act 12, Plk1 PBD FP 64* and PBD redox DR >50.
For CCOC(=O)c1ccc(NC(=O)C2(c3ccccc3)CCOCC2)cc1 the results were LYP inh 2 2, PLK1 kinase inh -5, HIV Rev-RRE inh 14, LYP act -3, DAT uptake mod 0.97 and Plk1 PBD FP 15.
`O=[N+]([O-])c1ccc(/C=N/n2c(COc3ccccc3)n[nH]c2=S)cc1` gave LYP inh 2 21, PLK1 kinase inh 5, HIV Rev-RRE inh 0, LYP act -19, DAT uptake mod 0.86 and Plk1 PBD FP -29.
Screening O=C(CN1CCC(n2nnc3cc(F)ccc32)CC1)Nc1ccccc1N1CCOCC1 returned LYP inh 2 10, PLK1 kinase inh 3, HIV Rev-RRE inh 12, LYP act -12, DAT uptake mod 1.7 and Plk1 PBD FP -9.
Screening CN1CCN(c2nc(C#N)cc(-c3ccccc3)n2)CC1 returned LYP inh 2 3, PLK1 kinase inh -7, HIV Rev-RRE inh 8, LYP act 3, DAT uptake mod 0.47 and Plk1 PBD FP -15.
Cc1ccc(NC(=O)C2CC=CCC2C(=O)N2CCCCC2)cc1 (stereo not given) was read as LYP inh 2 8, PLK1 kinase inh 3, HIV Rev-RRE inh -3, LYP act -5, DAT uptake mod -0.92, Plk1 PBD FP 43* and PBD redox DR >50.
Screening O=C1/C(=C/c2ccccc2)CCCc2ccccc21 returned LYP inh 2 5, PLK1 kinase inh -7, HIV Rev-RRE inh 5, LYP act -5, DAT uptake mod 0.17 and Plk1 PBD FP -34.
Screening CCC(=O)N1CCN(c2ccc(NC(=O)c3ccc4c(c3)OCO4)cc2)CC1 returned LYP inh 2 -4, PLK1 kinase inh -10, HIV Rev-RRE inh 0, LYP act 2, DAT uptake mod -0.037, Plk1 PBD FP 44* and PBD redox DR >50.
Screening N#C/C(=C\c1cn(-c2ccccc2)nc1-c1cccnc1)c1nnc2n1CCCCC2 returned LYP inh 2 -4, PLK1 kinase inh 14, HIV Rev-RRE inh 9, LYP act 5, DAT uptake mod 1.1 and Plk1 PBD FP -23.
